A value given as a limit tells only on which side of the number the result lay.

The term IC50 denotes the concentration needed to halve the response being measured.

Holding throughout (format): functional, cell-based
In one experiment the test system is SW480. Briefly: Cytotoxicity against human SW480 cells after 24 hrs by MTT assay. The following applies: SW480, 24 h. The essentials: (§1)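 Cell lines from the Navy Medical College, seeded at 8000 cells/well in 96-well plates. Compounds dissolved in DMSO (stock 10 g/L) and freshly diluted in medium. Dilutions were added in duplicate 24 h after seeding, with incubation continued at 37 °C. Viability read by MTT. IC50 taken as the concentration giving 50% growth inhibition, determined following NCCLS recommendations.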
(Tetrazolium assays rely on reduction of a dye to a coloured formazan, in cell work by metabolically active cells.)

A short description of experiment [1]: Cytotoxicity against human QGY7701 cells after 24 hrs by MTT assay. The following applies: QGY7701, 24 h. The essentials: as §1
Another experiment relates to A549. Briefly: Cytotoxicity against human A549 cells after 24 hrs by MTT assay. The essentials:
as §1

For another experiment, the system named is HeLa. Briefly: Cytotoxicity against human HeLa cells after 24 hrs by MTT assay. The note with it: Homo sapiens, HeLa, 24 h; read-out: IC50. The essentials:
as §1

Where [2] appears, read: Homo sapiens, A549, 24 h, read-out: IC50.

In the case of `C=CC1=C(C(=O)Nc2ccc(OCC)cc2)C(c2ccc(F)cc2)OC1` (stereo unspecified), the IC50 with SW480 was greater than 100 µM; in experiment [1], 61.6 µM; in the experiment with A549 (a549), “Not Active”; in the experiment with HeLa it was greater than 100 µM.

`C=CC1=C(C(=O)NCCC)C(c2ccc(OC)cc2)OC1` (stereo unspecified): the IC50 was greater than 100 µM in the experiment on SW480, greater than 100 µM in experiment [1], greater than 100 µM in the experiment on A549 (setting [2]) and 14 µM in the experiment on HeLa.

Take `C=CC1=C(C(=O)NCCCCC)C(c2ccc(OC)cc2)OC1` (stereo unspecified): the IC50 in the experiment with SW480 is greater than 100 µM; in experiment [1], greater than 100 µM; in the experiment with A549 (setting [2]), 36.5 µM; in the experiment on HeLa, greater than 100 µM.

Turning to `C=CC1=C(C(=O)NCC(C)C)C(c2ccc(OC)cc2)OC1` (stereo unspecified), the IC50 (in the experiment on SW480; in experiment [1]; in the experiment on A549 (setting [2]); in the experiment on HeLa) was greater than 100 µM in each case.

As for `C=CC1=C(C(=O)NC(C)(C)C)C(c2ccc(OC)cc2)OC1` (stereo unspecified), the IC50 (with SW480; in experiment [1]; with A549 (setting [2]); in the experiment with HeLa) was greater than 100 µM each time.

For `C=CC1=C(C(=O)Nc2ccccc2)C(c2ccc(OC)c(OC)c2)OC1` (stereo unspecified), the half-maximal inhibitory concentration (IC50) was 45.1 µM in the experiment with SW480, greater than 100 µM in experiment [1], greater than 100 µM with A549 (setting [2]) and 5.03 µM with HeLa.

Consider `C=CC1=C(C(=O)NCc2ccccc2)C(c2ccc(OC)c(OC)c2)OC1` (stereo unspecified), for which the IC50 (in the experiment with SW480; in experiment [1]; with A549 (setting [2]); with HeLa) was greater than 100 µM in each case.

For the compound `C=CC1=C(C(=O)NCc2ccc(C)cc2)C(c2ccc(OC)c(OC)c2)OC1` (stereo unspecified), the IC50 in the experiment with SW480 was greater than 100 µM; in experiment [1], 69.1 µM; with A549 (setting [2]), greater than 100 µM; in the experiment with HeLa it was greater than 100 µM.

With `C=CC1=C(C(=O)NCc2ccc(Cl)cc2)C(c2ccc(OC)c(OC)c2)OC1` (stereo unspecified), the IC50 (in the experiment on SW480; in experiment [1]; in the experiment with A549 (setting [2]); with HeLa) was greater than 100 µM each time.

Consider `C=CC1=C(C(=O)NC2CCCCC2)C(c2ccc(OC)c(OC)c2)OC1` (stereo unspecified), for which the IC50 is 19.1 µM in the experiment on SW480, 7.49 µM in experiment [1], greater than 100 µM in the experiment on A549 (setting [2]) and 5.54 µM in the experiment on HeLa.

On to `C=CC1=C(C(=O)NCCC)C(c2ccc(OC)c(OC)c2)OC1` (stereo unspecified), for which the IC50 (in the experiment with SW480; in experiment [1]; in the experiment on A549 (setting [2]); with HeLa) was greater than 100 µM each time.

For the compound `C=CC1=C(C(=O)N2CCN(c3ccccc3OC)CC2)C(c2ccc(OC)cc2)OC1` (stereo unspecified), the IC50 is greater than 100 µM in the experiment with SW480, 23.6 µM in experiment [1], 23 µM with A549 (setting [2]) and greater than 100 µM with HeLa.

For the compound `C=CC1=C(C(=O)N2CCN(c3cccc(OC)c3)CC2)C(c2ccc(OC)cc2)OC1` (stereo unspecified), the IC50 in the experiment on SW480 was found to be 25 µM; in experiment [1] it was 17.9 µM; in the experiment on A549 (setting [2]) it was 20.7 µM; with HeLa, 15.3 µM.

Take `C=CC1=C(C(=O)N2CCN(c3cccc(C)c3C)CC2)C(c2ccc(OC)cc2)OC1` (stereo unspecified): the IC50 was 44.1 µM in the experiment on SW480, greater than 100 µM in experiment [1], 10.3 µM with A549 (setting [2]) and greater than 100 µM in the experiment on HeLa.

Consider `C=CC1=C(C(=O)N2CCN(c3ccccc3Cl)CC2)C(c2ccc(OC)cc2)OC1` (stereo unspecified), for which the IC50 with SW480 is 13.1 µM; in experiment [1], greater than 100 µM; in the experiment with A549 (setting [2]), 35.3 µM; with HeLa it was greater than 100 µM.

As to `C=CC1=C(C(=O)N2CCN(c3cccc(Cl)c3)CC2)C(c2ccc(OC)cc2)OC1` (stereo unspecified), the IC50 in the experiment with SW480 was greater than 100 µM; in experiment [1], greater than 100 µM; in the experiment with A549 (setting [2]), 26.8 µM; in the experiment with HeLa, greater than 100 µM.

On to `C=CC1=C(C(=O)N2CCN(c3ccc(F)cc3)CC2)C(c2ccc(OC)cc2)OC1` (stereo unspecified), for which the IC50 in the experiment with SW480 is greater than 100 µM; in experiment [1], 11 µM; with A549 (setting [2]) it was 8.31 µM; with HeLa it was 9.86 µM.

For `C=CC1=C(C(=O)N2CCN(c3cccc(Cl)c3Cl)CC2)C(c2ccc(OC)cc2)OC1` (stereo unspecified), the IC50 with SW480 was 29.2 µM; in experiment [1], 4.96 µM; in the experiment with A549 (setting [2]) it was 8.86 µM; in the experiment on HeLa, 4 µM.

As to `COc1cccc2c1C(=O)c1c(O)c3c(c(O)c1C2=O)C[C@@](O)(C(=O)CO)C[C@@H]3O[C@H]1C[C@H](N)[C@H](O)[C@H](C)O1` [DOXORUBICIN], the IC50 in the experiment with SW480 came out at 65.2 µM; in experiment [1] it was 8.65 µM; in the experiment on A549 (setting [2]), 6.61 µM; in the experiment on HeLa, 1.12 µM.

These data come from ChEMBL document CHEMBL1932981, “Synthesis of novel 2, 5-dihydrofuran derivatives and evaluation of their anticancer activity” (Eur J Med Chem, 2012).
